# Test results reported in paper PMC3422576 (Science translational medicine, 2010).
# Legend:
# [1] = test system: Ptch+/−p53−/− medulloblastoma tumors; experiment: Ptch+/−p53−/− medulloblastoma allograft efficacy study in nude mice; type: in vivo, mouse
# Mouse Smo Wild-type = Mouse Smo Wild-type (Mus musculus, UniProt P56726); type: cell-based
# Method in brief: (§1)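 C3H10T1/2 cells transiently co-transfected with HA-tagged mouse Smo (wild-type or point mutant, in pcDNA3.1), a Gli-luciferase reporter and TK-driven renilla luciferase. Serial dilutions of test compound (0.001 to 10 μM final) added 24 h post-transfection. Firefly and renilla luciferase read by dual-luciferase assay after a further 24 h. Percent inhibition calculated relative to DMSO control.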
# Gli1 mRNA = Gli1 mRNA in Ptch+/−p53−/− medulloblastoma allografts in nude mice; type: in vivo, mouse; details: oral, 20 mg/kg/day qd
# Mouse Smo N223D = Mouse Smo N223D (Mus musculus, UniProt P56726, N223D); type: cell-based
# Method in brief: as §1
# Mouse Smo D388N = Mouse Smo D388N (Mus musculus, UniProt P56726, D388N); type: cell-based
# Method in brief: as §1
# Mouse Smo L225R = Mouse Smo L225R (Mus musculus, UniProt P56726, L225R); type: cell-based
# Method in brief: as §1
# Mouse Smo S391N = Mouse Smo S391N (Mus musculus, UniProt P56726, S391N); type: cell-based
# Method in brief: as §1
# mouse Smo = mouse Smo (Mus musculus, UniProt P56726); experiment: Smo Agonist 1.5 displacement assay, mouse Smo; type: binding
# [2] = test system: Ptch+/−Hic+/− medulloblastoma tumors; experiment: Ptch+/−Hic+/− medulloblastoma allograft efficacy study in nude mice; type: in vivo, mouse
# human Smo = human Smo (Homo sapiens, UniProt Q99835); experiment: Smo Agonist 1.5 displacement assay, human Smo; type: binding
# Mouse Smo G457S = Mouse Smo G457S (Mus musculus, UniProt P56726, G457S); type: cell-based
# Method in brief: as §1
# [3] = test system: Gli1, Ptch1, Ptch2 and CyclinD1 mRNA; experiment: Hh target gene mRNA in Ptch+/−Hic1+/− medulloblastoma allografts in nude mice; type: in vivo, mouse; details: Ptch+/−Hic1+/− allograft, oral, initial treatment
# resistant tumor cells = experiment: Ex-vivo medulloblastoma proliferation assay; type: cell-based, mouse; details: cells freshly isolated from resistant tumors
# Sequence of Mouse Smo Wild-type (P56726 33-793): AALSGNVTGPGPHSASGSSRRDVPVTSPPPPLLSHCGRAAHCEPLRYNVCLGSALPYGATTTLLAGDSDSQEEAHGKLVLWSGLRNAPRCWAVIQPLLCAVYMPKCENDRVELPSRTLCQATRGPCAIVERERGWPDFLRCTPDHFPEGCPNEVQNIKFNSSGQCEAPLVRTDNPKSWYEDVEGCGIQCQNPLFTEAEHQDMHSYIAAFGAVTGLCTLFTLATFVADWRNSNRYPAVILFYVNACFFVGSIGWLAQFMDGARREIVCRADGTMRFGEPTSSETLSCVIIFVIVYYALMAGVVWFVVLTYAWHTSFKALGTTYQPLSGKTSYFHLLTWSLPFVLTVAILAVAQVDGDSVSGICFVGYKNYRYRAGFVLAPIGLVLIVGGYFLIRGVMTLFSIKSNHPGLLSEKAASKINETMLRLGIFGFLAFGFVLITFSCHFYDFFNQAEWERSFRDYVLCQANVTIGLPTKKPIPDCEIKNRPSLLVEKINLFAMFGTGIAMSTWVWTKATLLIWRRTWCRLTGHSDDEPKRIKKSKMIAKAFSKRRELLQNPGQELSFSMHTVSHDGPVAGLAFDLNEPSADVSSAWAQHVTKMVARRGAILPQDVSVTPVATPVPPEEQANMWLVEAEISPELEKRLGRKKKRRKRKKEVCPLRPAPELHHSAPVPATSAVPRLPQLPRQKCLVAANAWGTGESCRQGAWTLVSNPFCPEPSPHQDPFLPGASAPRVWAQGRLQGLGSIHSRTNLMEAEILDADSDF
# Sequence of mouse Smo (P56726 33-793): as above
# Sequence of Mouse Smo D388N (P56726 33-793 D388N): as the sequence (P56726 33-793) above, with D356N counted along it
# Sequence of Mouse Smo N223D (P56726 33-793 N223D): as the sequence (P56726 33-793) above, with N191D counted along it
# Sequence of Mouse Smo G457S (P56726 33-793 G457S): as the sequence (P56726 33-793) above, with G425S counted along it
# Sequence of human Smo (Q99835 28-787): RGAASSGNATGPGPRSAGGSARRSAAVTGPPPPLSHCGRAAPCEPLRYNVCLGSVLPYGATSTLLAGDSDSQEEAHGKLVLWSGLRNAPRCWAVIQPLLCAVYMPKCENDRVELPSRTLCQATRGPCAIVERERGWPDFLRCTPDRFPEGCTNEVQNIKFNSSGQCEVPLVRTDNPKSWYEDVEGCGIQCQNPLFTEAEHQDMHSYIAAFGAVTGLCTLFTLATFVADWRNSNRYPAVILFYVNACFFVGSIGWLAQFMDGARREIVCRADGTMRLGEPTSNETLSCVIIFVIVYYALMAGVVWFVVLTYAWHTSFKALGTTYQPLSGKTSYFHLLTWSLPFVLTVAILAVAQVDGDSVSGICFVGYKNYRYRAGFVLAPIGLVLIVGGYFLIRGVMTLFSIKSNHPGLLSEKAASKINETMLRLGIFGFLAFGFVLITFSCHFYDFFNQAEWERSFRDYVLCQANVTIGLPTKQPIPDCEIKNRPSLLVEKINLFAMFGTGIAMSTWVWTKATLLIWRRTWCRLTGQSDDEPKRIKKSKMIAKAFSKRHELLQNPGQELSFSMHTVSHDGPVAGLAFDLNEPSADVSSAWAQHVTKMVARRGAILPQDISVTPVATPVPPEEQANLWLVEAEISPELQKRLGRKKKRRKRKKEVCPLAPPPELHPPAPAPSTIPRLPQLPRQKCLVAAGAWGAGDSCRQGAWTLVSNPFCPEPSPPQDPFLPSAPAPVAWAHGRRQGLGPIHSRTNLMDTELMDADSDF
# Sequence of Mouse Smo S391N (P56726 33-793 S391N): as the sequence (P56726 33-793) above, with S359N counted along it
# Sequence of Mouse Smo L225R (P56726 33-793 L225R): as the sequence (P56726 33-793) above, with L193R counted along it
molecule,measurement,setting,value
"Nc1cc(C(F)(F)F)c(-c2cc(N3CCOCC3)nc(N3CCOCC3)n2)cn1 [NVP-BKM120, reference compound]",tumor growth inhibition in established NVP-LDE225 resistant tumors,"[1]; treatment of established NVP-LDE225 resistant tumors, data not shown",modest but not statistically significant tumor growth inhibition
Cc1c(C(=O)Nc2ccc(N3C[C@@H](C)O[C@@H](C)C3)nc2)cccc1-c1ccc(OC(F)(F)F)cc1 [NVP-LDE225],IC50,Mouse Smo Wild-type,6 nM
same,expression of Hh pathway target gene Gli1 in tumors,Gli1 mRNA,completely suppressed
same,IC50,Mouse Smo N223D,> 10000 nM
same,IC50,Mouse Smo D388N,> 10000 nM
same,IC50,Mouse Smo L225R,> 10000 nM
same,IC50,Mouse Smo S391N,> 10000 nM
same,IC50,mouse Smo,12 nM
same,tumor response during initial treatment,"[2]; Ptch+/−Hic1+/− allograft, oral",tumor regression
same,number of complete regressions,"[2]; Ptch+/−Hic+/− allograft, after 61 days of treatment, n=8, NVP-LDE225 80 mg/kg/day qd, NVP-BEZ235 40 mg/kg/day qd",1
same,IC50,human Smo,11 nM
same,tumor growth,"[1]; 10 mg/kg/day, Ptch+/−p53−/− allograft",partial growth inhibition
same,IC50,Mouse Smo G457S,400 nM
same,"Gli1, Ptch1, Ptch2 and CyclinD1 mRNA expression in tumors",[3],Pronounced inhibition
HhAntag,growth of resistant tumor cells upon exposure,resistant tumor cells,largely unaffected
